Compounds with a hit are over-represented: about 1.8% of the library has one in this group of screens.
XBP1 UPR activ = adaptive UPR (XBP1) activation; CHO-XBP1 luciferase reporter, IRE1-XBP1 UPR activation, luminescence; percent of tunicamycin response, DMSO as zero; 0.33% of 330,000 active; activation, % at 20 µM; AID 463104;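 active = versus positive control, 20 µM dose yields 30% or more activation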
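Assay system: CHO-XBP1 luciferase reporter cells; Schedule: 6 h treatment, 37 °C; Detection: glow luminescence from Steady-Glo reagent; Benchmarks: high control tunicamycin 10 µg/mL final, low control DMSO vehicle only.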
UPR CHOP act = apoptotic UPR (CHOP) activation. 0.34% of 330,000 active. CHO-CHOP luciferase reporter, luminescence; percent of tunicamycin response over DMSO baseline. activation, % at 10 µM;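 active = at 10 µM dose, activation of 40% or more, normalized to positive control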
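System: CHO-CHOP luciferase reporter cell line; amount: 500 cells/well; buffer or medium: F12 medium containing 10% fetal bovine serum; incubation: 6 h compound exposure at 37 °C after overnight seeding; measured by: luciferase luminescence after 10 min with Steady-Glo reagent; evaluation: % reporter activation, DMSO baseline versus tunicamycin full activation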
697 NFkB inh = lowers PMA/ionomycin-induced NF-kB signal in 697 B cells | 697 B-cell NF-kB luciferase reporter, 16 h | inhibition, % at 4 µM | 0.33% of 330,000 active; in the data active = inhibition above about 35%
Jurkat NFkB inh = lowers PMA/ionomycin-induced NF-kB signal in Jurkat cells. AID 435003. 0.53% of 330,000 active. inhibition, % at 4 µM. PMA/ionomycin-induced NF-kB luciferase reporter, luminescence; in the data active = inhibition above about 50%
CRFR2-BP antag = blocks CRF-induced signaling of the CRF-BP/CRF-R2 complex; inhibition, % at 11.8 µM; HEK293 CRF-R2/CRF-BP, CRF-induced calcium fluorescence; 0.59% of 350,000 active; AID 588475;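 active = inhibition of the ligand-induced calcium signal above about 50% at the single tested concentration, limit read from the data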
Jurkat NFkB conf = lowers PMA/ionomycin-induced NF-kB signal in Jurkat cells. shares compounds with Jurkat NFkB inh. Jurkat NF-kB luciferase, 16 h. inhibition, % at 4 µM. 27% of 2,700 active;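 active = inhibition reaching about 45% at 4 µM in either replicate, limit read from the data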
697 NFkB conf = lowers PMA/ionomycin-induced NF-kB signal in 697 B cells; shares compounds with 697 NFkB inh; 697 B-cell NF-kB luciferase, 16 h; inhibition, % at 4 µM; 35% of 2,000 active; in the data active = inhibition mostly above about 28%, no sharp cut-off; inactive = mostly below about 22%
Hits are given with their value.

Screening c1ccc(-c2csc(Nc3ccccn3)n2)cc1 returned XBP1 UPR activ inactive, UPR CHOP act inactive, 697 NFkB inh inactive, Jurkat NFkB inh inactive, CRFR2-BP antag inactive, Jurkat NFkB conf inactive and 697 NFkB conf inactive.
`CCN(CC)S(=O)(=O)c1ccc(Oc2ccc(S(=O)(=O)N(CC)CC)cc2)cc1` gave XBP1 UPR activ inactive, UPR CHOP act inactive, 697 NFkB inh 84, Jurkat NFkB inh 55, CRFR2-BP antag inactive, Jurkat NFkB conf 75 and 697 NFkB conf 87.
Screening O=C(c1ccc2c3n(nc2c1)-c1ccc(Cl)cc1CO3)N1CCCCC1 returned XBP1 UPR activ inactive, UPR CHOP act inactive, 697 NFkB inh inactive, Jurkat NFkB inh inactive and CRFR2-BP antag inactive.
O=C(c1ccc(Cl)c(S(=O)(=O)N2CCCC2)c1)N1CCCC(C(F)(F)F)C1 (centres undefined) was read as XBP1 UPR activ inactive, UPR CHOP act inactive, 697 NFkB inh inactive, Jurkat NFkB inh inactive and CRFR2-BP antag inactive.
`O=C(Nc1ccc2[nH]c(=S)sc2c1)Nc1ccccc1F` gave XBP1 UPR activ inactive, UPR CHOP act inactive, 697 NFkB inh inactive, Jurkat NFkB inh inactive, CRFR2-BP antag inactive and 697 NFkB conf inactive.
Screening O=C1CCC(c2ccccc2)N1c1ccccc1 (centres undefined) returned CRFR2-BP antag inactive.
`COc1ccc(C(=O)/C(C#N)=N/Nc2ccc([N+](=O)[O-])cc2)cc1` gave XBP1 UPR activ inactive, UPR CHOP act inactive, 697 NFkB inh 53, Jurkat NFkB inh 60, CRFR2-BP antag 71, Jurkat NFkB conf 59 and 697 NFkB conf inactive.
Screening COc1ccc(NS(=O)(=O)c2cccc(C(=O)OCC(=O)NC3CC3)c2)cc1 returned XBP1 UPR activ inactive, UPR CHOP act inactive, 697 NFkB inh inactive, Jurkat NFkB inh inactive and CRFR2-BP antag inactive.
Screening CC(C)c1ccc(NC(=O)c2ccc(Br)o2)cc1 returned XBP1 UPR activ inactive, UPR CHOP act inactive, 697 NFkB inh inactive, Jurkat NFkB inh inactive, CRFR2-BP antag inactive, Jurkat NFkB conf inactive and 697 NFkB conf inactive.
COc1ccc(N2CCN(C(=O)COC(=O)c3ccc(OC(F)F)cc3)CC2)cc1 was read as XBP1 UPR activ inactive, UPR CHOP act inactive, 697 NFkB inh inactive, Jurkat NFkB inh inactive and CRFR2-BP antag inactive.
Nc1cccc(Oc2ccc3c(c2)C(=O)NC3=O)c1 was read as XBP1 UPR activ inactive, UPR CHOP act inactive, 697 NFkB inh inactive, Jurkat NFkB inh inactive and CRFR2-BP antag inactive.
Screening COc1ccc(C(CNC(=O)C(C)Oc2ccc(Br)cc2)N2CCCC2)cc1 (centres undefined) returned XBP1 UPR activ inactive, UPR CHOP act inactive, 697 NFkB inh inactive, Jurkat NFkB inh inactive and CRFR2-BP antag inactive.
`O=C(O)CNC(=O)C1(NC(=O)OCc2ccccc2)CCCC1` gave CRFR2-BP antag inactive.
Screening Cc1cc(C(=O)N2CCCC(CO)(Cc3ccc(F)cc3)C2)c(C)o1 (centres undefined) returned XBP1 UPR activ inactive, UPR CHOP act inactive, 697 NFkB inh inactive, Jurkat NFkB inh inactive and CRFR2-BP antag inactive.
`O=C(COC(=O)c1ccc(O)cc1)c1ccc2c(c1)OCCO2` gave XBP1 UPR activ inactive, UPR CHOP act inactive, 697 NFkB inh inactive, Jurkat NFkB inh inactive and CRFR2-BP antag inactive.
COc1cccc(C(=O)Nc2nc3ccccc3s2)c1 was read as XBP1 UPR activ inactive, UPR CHOP act inactive, 697 NFkB inh inactive, Jurkat NFkB inh inactive, CRFR2-BP antag inactive, Jurkat NFkB conf inactive and 697 NFkB conf inactive.
For Cc1cccc(NC(=O)c2nc[nH]c2C(=O)N2CCN(C(=O)OC(C)(C)C)CC2)c1 the results were XBP1 UPR activ inactive, UPR CHOP act inactive, 697 NFkB inh inactive, Jurkat NFkB inh inactive and CRFR2-BP antag inactive.
Screening Cc1ccc(S(=O)(=O)N(C)c2ccc(C(=O)N3CCN(Cc4ccc5c(c4)OCO5)CC3)cc2)cc1 returned XBP1 UPR activ inactive, UPR CHOP act inactive, 697 NFkB inh inactive, Jurkat NFkB inh inactive and CRFR2-BP antag inactive.
Screening CS(=O)(=O)Nc1ccc2c(c1)[C@@H]1C[C@@H](CC(=O)NCc3cccnc3)O[C@H](CO)[C@@H]1O2 returned CRFR2-BP antag inactive.
For COCCn1c(C)cc(C(=O)CSc2nc3ccccc3c(=O)n2Cc2ccco2)c1C the results were XBP1 UPR activ inactive, UPR CHOP act inactive, 697 NFkB inh inactive, Jurkat NFkB inh inactive, CRFR2-BP antag inactive, Jurkat NFkB conf inactive and 697 NFkB conf inactive.
CCCCN(CC)C(=O)c1cc2cc3ccc(OC)cc3nc2o1 was read as XBP1 UPR activ inactive, UPR CHOP act inactive, 697 NFkB inh inactive, Jurkat NFkB inh inactive and CRFR2-BP antag inactive.
Nc1ccn([C@@H]2O[C@H](CNC(=O)[C@H]3CCC(=O)N3)[C@@H](O)[C@H]2O)c(=O)n1 was read as CRFR2-BP antag inactive.
For Cc1ccc(-c2nc3sc4c(c3c(=O)n2N)CCCC4)cc1 the results were XBP1 UPR activ inactive, UPR CHOP act inactive, 697 NFkB inh inactive, Jurkat NFkB inh inactive, CRFR2-BP antag inactive and Jurkat NFkB conf inactive.
`Cc1cc(F)ccc1NCc1ccccc1[N+](=O)[O-]` gave XBP1 UPR activ inactive, UPR CHOP act inactive, 697 NFkB inh inactive, Jurkat NFkB inh inactive and CRFR2-BP antag inactive.
`CC1=Nn2c(nnc2-c2cc(-c3ccccc3)n[nH]2)SC1` gave XBP1 UPR activ inactive, UPR CHOP act inactive, 697 NFkB inh inactive, Jurkat NFkB inh inactive and CRFR2-BP antag inactive.
`COc1cc(/C=N/NC(=S)Nc2cccc(C(=O)O)c2)ccc1O` gave XBP1 UPR activ inactive, UPR CHOP act inactive, 697 NFkB inh 38, Jurkat NFkB inh 54, CRFR2-BP antag inactive, Jurkat NFkB conf 50 and 697 NFkB conf 38.
`CC(=O)c1ccc(N=Nc2ccc(C)cc2)cc1` gave XBP1 UPR activ inactive, UPR CHOP act inactive, 697 NFkB inh inactive, Jurkat NFkB inh inactive, CRFR2-BP antag inactive and 697 NFkB conf inactive.
`Cc1ccc(-c2nc3cc(NC(=O)C(C)C)ccc3o2)cc1C` gave XBP1 UPR activ inactive, UPR CHOP act inactive, 697 NFkB inh inactive, Jurkat NFkB inh inactive, CRFR2-BP antag inactive, Jurkat NFkB conf inactive and 697 NFkB conf inactive.
Cc1ccc(-c2nc3cc(NC(=O)C(C)C)ccc3o2)cc1 was read as XBP1 UPR activ inactive, UPR CHOP act inactive, 697 NFkB inh inactive, Jurkat NFkB inh inactive, CRFR2-BP antag inactive, Jurkat NFkB conf inactive and 697 NFkB conf inactive.
`CN(C)c1ccc(C(=O)Nc2nc3c(s2)CCCC3)cc1` gave XBP1 UPR activ inactive, UPR CHOP act inactive, 697 NFkB inh inactive, Jurkat NFkB inh inactive, CRFR2-BP antag inactive and Jurkat NFkB conf inactive.
Screening CSC1=NSC2=NC(=O)/C(=C/c3coc4ccccc4c3=O)C(=N)N12 returned CRFR2-BP antag inactive.

Screening data from PubChem BioAssay.
